Measured values reported in PMC9168489 (Proceedings of the National Academy of Sciences of the …, 2022).
Where a chain is given by its changes, count along the chain named. Where no end group is shown, it is not given here.

Legend:
HTRA1 (human) = HTRA1 (human) (UniProt Q92743); assay: ITC
tau fibrils [1] = assay: Proteolysis of tau fibrils; assay type: biochemical; details: 2.5 µM tau fibrils, 2.5 µM HTRA1/HTRA1-CAPN2, 37 °C, 50 mM Tris HCl pH 8
HTRA1 [2] = assay: Soluble tau digest with HTRA1; assay type: biochemical, human; details: SDS-PAGE; for activation of HTRA1 by CAPN2: 0.5 µM HTRA1, 5 µM tau, 50 mM Tris pH 8.0, 37 °C, CAPN2 titration
HTRA1ΔPDZ = assay: Soluble tau digest with HTRA1ΔPDZ; assay type: biochemical, human; details: 50 µM peptide, 0.5 µM protease, 5 µM tau, 50 mM Tris pH 8.0, 37 °C; SDS-PAGE
Method in brief: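 Soluble tau (5 µM) digested by 0.5 µM protease (HTRA1ΔPDZ run alongside full-length HTRA1) in 50 mM Tris pH 8.0 at 37 °C. Peptides derived from the CAPN2 C terminus were added at 50 µM, with a no-peptide control. Samples were taken at several time points and tau cleavage was followed by SDS-PAGE.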

HTRA3 = assay: Tau digest with HTRA3; assay type: biochemical, human; details: 0.5 µM HTRA3, 5 µM tau, 50 µM peptide, 50 mM Tris pH 8.0, 37 °C
HTRA1 Asn311Ala = assay: Tau digest with loop L3 mutant Asn311Ala; assay type: biochemical, human; details: 50 µM peptide
Method in brief: (§1)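 HTRA1 loop L3 point mutants were assayed by tau digestion, with or without 50 µM test peptides derived from the CAPN2 C terminus, to measure mutant activity.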

HTRA2 = assay: Tau digest with HTRA2; assay type: biochemical, human; details: 0.5 µM HTRA2, 5 µM tau, 50 µM peptide, 50 mM Tris pH 8.0, 37 °C
HTRA1 Lys305Ala = assay: Tau digest with loop L3 mutant Lys305Ala; assay type: biochemical, human; details: 50 µM peptide
Method in brief: as §1

tau fibrils [3] = assay: Sedimentation assay of tau fibrils; assay type: biochemical; details: no Ca^2+, ultracentrifugation
Method in brief: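 Tau fibrils were incubated with HTRA1SA alone, the HTRA1SA–CAPN2 complex, CAPN2 alone, or no protein, then ultracentrifuged. Total sample taken before centrifugation, pellet and supernatant fractions were resolved by SDS-PAGE and stained with Coomassie.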

HTRA1 [4] = assay: ITC of HTRA1SA and CAPN2CA; assay type: binding, human; details: 500 µM HTRA1SA in syringe titrated to 10 µM CAPN2CA, 50 mM bicine, 150 mM NaCl pH 9.0, 37 °C
tau = assay: Soluble tau digest with CAPN2 alone; assay type: biochemical; details: buffers without Ca^2+
Method in brief: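 5 µM soluble tau was incubated with 0.5 µM CAPN2 in 50 mM Tris HCl, pH 8, at 37 °C. Aliquots were withdrawn at set time points and analysed by SDS-PAGE.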

tau fibrils [5] = details: in the presence of Ca^2+; cited from earlier work
HTRA1 (HEK293 cells) = assay: Coimmunoprecipitation of HTRA1 with CAPN2; assay type: cell-based, human; details: HEK293 lysates; Strep or Myc beads; n = 3

CFD peptide, carboxyl terminus of complement factor D
Kd (HTRA1 (human)): 4 µM

HTRA1–CAPN2 complexes: hetero-oligomeric complex consisting of the cysteine protease calpain 2 (CAPN2) and HTRA1
proteolysis of tau fibrils (tau fibrils [1]): a slight decrease of HTRA1 activity
degradation of soluble tau (HTRA1 [2]; 5 µM tau, 0.5 µM HTRA1, 0.5 µM CAPN2, 37 °C, 50 mM Tris HCl pH 8): degradation of soluble tau was improved

LISWLCFSVL
activation of HTRA1ΔPDZ by peptides (HTRA1ΔPDZ): not activated

LISWLSDSEL
activation of HTRA1ΔPDZ by peptides (HTRA1ΔPDZ): activated wild-type but not HTRA1ΔPDZ

LISWLSFSDL
effect on HTRA3 activity (HTRA3): activated HTRA3 strongly
activation of HTRA1 Asn311Ala (HTRA1 Asn311Ala): still allowed activation
effect on HTRA2 activity (HTRA2): HTRA2 weakly
activation of HTRA1 Lys305Ala (HTRA1 Lys305Ala): still allowed activation

B1: CCNH peptide, carboxyl terminus of cyclin H (peptide)
peptide: EWTDDDLVESL
modifications: not fully specified
Kd (HTRA1 (human)): 40 µM

B2: CAPN2: CAPN2 heterodimer consists of a cysteine protease and a regulatory subunit (protein, UniProt P17655 20-700; P04632 1-268, looked up)
Calpain-2 catalytic subunit: SHDRAIKYLNQDYEALRNECLEAGTLFQDPSFPAIPSALGFKELGPYSSKTRGIEWKRPTEICADPQFIIGGATRTDICQGALGDCWLLAAIASLTLNEEILARVVPLNQSFQENYAGIFHFQFWQYGEWVEVVVDDRLPTKDGELLFVHSAEGSEFWSALLEKAYAKINGCYEALSGGATTEGFEDFTGGIAEWYELKKPPPNLFKIIQKALQKGSLLGCSIDITSAADSEAITFQKLVKGHAYSVTGAEEVESNGSLQKLIRIRNPWGEVEWTGRWNDNCPSWNTIDPEERERLTRRHEDGEFWMSFSDFLRHYSRLEICNLTPDTLTSDTYKKWKLTKMDGNWRRGSTAGGCRNYPNTFWMNPQYLIKLEEEDEDEEDGESGCTFLVGLIQKHRRRQRKMGEDMHTIGFGIYEVPEELSGQTNIHLSKNFFLTNRARERSDTFINLREVLNRFKLPPGEYILVPSTFEPNKDGDFCIRVFSEKKADYQAVDDEIEANLEEFDISEDDIDDGFRRLFAQLAGEDAEISAFELQTILRRVLAKRQDIKSDGFSIETCKIMVDMLDSDGSGKLGLKEFYILWTKIQKYQKIYREIDVDRSGTMNSYEMRKALEEAGFKMPCQLHQVIVARFADDQLIIDFDNFVRCLVRLETLFKIFKQLDPENTGTIELDLISWLCFSVL
Calpain small subunit 1: MFLVNSFLKGGGGGGGGGGGLGGGLGNVLGGLISGAGGGGGGGGGGGGGGGGGGGGTAMRILGGVISAISEAAAQYNPEPPPPRTHYSNIEANESEEVRQFRRLFAQLAGDDMEVSATELMNILNKVVTRHPDLKTDGFGIDTCRSMVAVMDSDTTGKLGFEEFKYLWNNIKRWQAIYKQFDTDRSGTICSSELPGAFEAAGFHLNEHLYNMIIRRYSDESGNMDFDNFISCLVRLDAMFRAFKSLDKDGTGQIQVNIQEWLQLTMYS
tau fibril dissociation (solubilization) (tau fibrils [3]; equimolar amounts, SDS-PAGE and Coomassie): Partial fibril dissociation
co-sedimentation with tau fibrils (tau fibrils [3]): co-sedimentation of CAPN2 and fibrils
Kd (HTRA1 [4]): 4 µM
digestion of tau by CAPN2 (tau): does not digest tau
activation of HTRA1 by CAPN2 (HTRA1 [2]): improved activation of HTRA1 by CAPN2 compared to the isolated C-terminal decapeptide
proteolysis of tau fibrils by CAPN2 (tau fibrils [5]): proteolyzes fibrils
coimmunoprecipitation with HTRA1 (HTRA1 (HEK293 cells)): complex formation was supported by coimmunoprecipitations

B3: CAPN2CA (protein)
chain 1: B2 Calpain-2 catalytic subunit with C86A
chain 2: B2 Calpain small subunit 1
activation of HTRA1 by CAPN2 (HTRA1 [2]): dose-dependent activation of HTRA1
